Shown are actives, neighbours in structure and some others; about 1.6% of the full set was active somewhere.
S100A4 MyoIIA = inhibitors of S100A4-myosin IIA peptide binding, primary screen, biochemical, fluorescence polarization, TAMRA-MyoIIA peptide | 360,000 tested, 0.14% active | Protein S100-A4 (Homo sapiens), P26447 | inhibition, % at 10.7 µM;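 active = mean inhibition of at least 70% across replicates, with every replicate also reaching that level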
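Assay system: human S100A4 monomer with TAMRA-labelled myosin IIA peptide / Buffer or medium: Calcium-containing HEPES buffer, pH 7.2 / Reagent: TAMRA-labelled myosin IIA heavy-chain peptide probe, 5 nM / Compound: one dose per compound / Timing: polarization read 5 min after assay mix addition, stable 5–60 min / Benchmarks: neutral control DMSO, positive control TFP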
PvdQ acylase = P. aeruginosa PvdQ acylase inhibitors, primary screen, biochemical, fluorescence, plate reader and imaging, single point | purified PvdQ acylase | inhibition, % at 10 µM | 340,000 tested, 0.063% active; in the data active = inhibition above about 30%, passing the limit was not always enough;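 note: 0% = vehicle neutral wells and 100% = reference inhibitor wells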
SR-BI uptake up = activators of SR-BI mediated DiI-HDL uptake, primary screen, ldlA[mSR-BI] CHO cells, DiI fluorescence; 3 h; 100 = double the neutral-control signal; activation, % at 12.5 µM; 320,000 tested, 0.096% active;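 active = mean replicate activation of at least 60% and every replicate at or above 60%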;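 note: 0% = median plate neutral-control signal and 100% = twice that signal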
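Material – SR-BI-overexpressing, LDLR-lacking CHO cells · Medium – BSA-supplemented, HEPES-buffered Ham's F12, pH 7.4 · Doses – single concentration · Times – compound with DiI-HDL co-incubation, 3 h at 37 °C · Measured by – bottom-read fluorescence, 550/595 nm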
dFosB activator = activators of delta FosB homodimer, primary screen, biochemical, fluorescence polarization, TAMRA-CDK5 oligo, single point; purified delta FosB; percent of positive-control signal above neutral wells; activation, % at 25 µM; AID 493131, 2011; Protein FosB (Mus musculus), P13346; 340,000 tested, 0.99% active;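 active = mean activation above about 17%, with every replicate also reaching it, limit read from the data, passing the limit was not always enough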
SR-BI DiI inh = inhibitors of SR-BI mediated HDL lipid uptake, primary screen, ldlA[mSR-BI] cells, fluorescence, single point | Scavenger receptor class B member 1 (Mus musculus), Q61009 | ldlA[mSR-BI] CHO cells, DiI-HDL uptake fluorescence, 3 h | inhibition, % at 12.5 µM | 320,000 tested, 0.96% active | AID 488896, 2010;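 active = mean replicate inhibition of at least 70% and a set share of replicates each scoring 70 or more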;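 note: 0% = median of neutral control wells and 100% = median of positive control wells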
RAD54 branch = inhibitors of human RAD54 branch migration, primary screen, biochemical, fluorescence, single point | inhibition, % at 10.4 µM | 360,000 tested, 0.14% active | AID 602329, 2012 | RAD54 Holliday junction branch migration, FAM/BHQ fluorescence | DNA repair and recombination protein RAD54-like (Homo sapiens), Q92698;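 active = mean normalized replicate activity at least 40 and at least half of replicates scoring 40 or more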;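 note: 0% = median of neutral control wells and 100% = median of positive control wells; inhibitors cause a drop in the FAM fluorescence signal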
Target sequence (Q92698 whole entry, looked up): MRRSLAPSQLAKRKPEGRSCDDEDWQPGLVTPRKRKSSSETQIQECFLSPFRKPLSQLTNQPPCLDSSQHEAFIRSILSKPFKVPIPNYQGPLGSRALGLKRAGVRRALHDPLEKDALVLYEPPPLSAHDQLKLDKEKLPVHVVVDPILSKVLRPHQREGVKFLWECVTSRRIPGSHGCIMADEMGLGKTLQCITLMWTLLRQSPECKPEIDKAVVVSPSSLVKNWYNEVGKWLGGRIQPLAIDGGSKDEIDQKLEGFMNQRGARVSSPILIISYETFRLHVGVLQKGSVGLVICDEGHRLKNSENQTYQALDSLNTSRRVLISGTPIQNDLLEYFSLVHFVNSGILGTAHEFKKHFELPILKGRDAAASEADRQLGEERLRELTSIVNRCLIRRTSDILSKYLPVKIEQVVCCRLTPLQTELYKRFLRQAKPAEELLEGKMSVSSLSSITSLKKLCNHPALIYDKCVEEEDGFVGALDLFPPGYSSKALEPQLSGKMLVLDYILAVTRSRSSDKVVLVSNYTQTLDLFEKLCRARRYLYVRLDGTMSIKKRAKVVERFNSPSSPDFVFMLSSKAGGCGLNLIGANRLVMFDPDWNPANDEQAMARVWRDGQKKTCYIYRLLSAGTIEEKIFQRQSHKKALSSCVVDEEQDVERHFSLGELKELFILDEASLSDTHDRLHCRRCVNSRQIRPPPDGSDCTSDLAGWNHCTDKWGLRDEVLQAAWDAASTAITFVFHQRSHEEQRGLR
An asterisk follows results filed as active; u = inconclusive; x = no result given.

SMILES	S100A4 MyoIIA	PvdQ acylase	SR-BI uptake up	dFosB activator	SR-BI DiI inh	RAD54 branch
O=C(C[C@@H]1C=C[C@@H](NS(=O)(=O)c2cccc(F)c2)[C@@H](CO)O1)NCc1ccc2c(c1)OCO2	83*	x	x	x	x	-1
COc1ccc(CCC(=O)Nc2cc([N+](=O)[O-])ccc2OC)cc1	x	12	-74	6	74*	x
Cc1ccc(C(C#N)c2ccc(Cl)nn2)cc1 (stereo unspecified)	-1	86*	5	-1	-5	x
Cc1ccc(CNC(=O)c2cc3c(=O)n(C)c4ccccc4c3n2C)cc1	3	-2	8	3	-8	8
COc1cc(/C=N\NC(=O)c2cccc(Cl)c2)ccc1Oc1ccc([N+](=O)[O-])cn1	-4	3	-40	-4	40	x
C[C@@]12C(=O)Nc3ccc(Br)cc3C(=O)N1[C@H]1c3cc(Cl)ccc3OC[C@@H]1[C@@H]2c1ccccc1	x	4	-19	25*	19	-11
C[C@H]1CN([C@@H](C)CO)C(=O)Cc2cc(NC(=O)Cc3ccccc3)ccc2O[C@H]1CN(C)CC1CCCCC1	-6	x	x	x	x	3
CC(C)CN(C(=O)COC(=O)Cc1ccc(Cl)cc1)c1c(N)n(Cc2ccccc2)c(=O)[nH]c1=O	-3	-4	2	-2	-2	3
Cn1c(=O)[nH]c(=O)c2c1nc(SCC(=O)Nc1ccccc1)n2Cc1ccccc1	1	-8	-5	54*	5	8
CN1C(=O)CC(C(=O)Nc2ccccc2F)SC1=Nc1ccc2c(c1)OCO2 (stereo unspecified)	0	-12	-73	7	73*	x
O=C(Nc1ccc(F)cc1)N[C@H]1CC[C@@H](CC(=O)N2CCOCC2)O[C@@H]1CO	2	x	x	x	x	-2
CCc1nonc1NC(=O)c1oc2ccc(C)cc2c1C	-2	7	19	16	-19	5
NC(=S)N/N=C/c1ncc(C(F)(F)F)cc1Cl	x	10	-73	-6	73*	-8
Cc1noc(C)c1S(=O)(=O)Nc1cccc2c1O[C@@H](CN(C)CC1CC1)[C@@H](C)CN([C@H](C)CO)C2=O	4	x	x	x	x	-1
C=COCCNC(=S)Nc1cccc(Cl)c1	-4	-12	8	4	-8	x
CCN(CC)CCNC(=S)Nc1ccc2nc(N3CCOCC3)cc(C)c2c1	-5	-28	-24	-12	24	2
COc1ccc(NC(=O)Nc2ccc(OC)c(OC)c2)c([N+](=O)[O-])c1	-3	-5	-10	4	10	-5
COc1cccc2c1C(=O)c1c(O)c3c(c(O)c1C2=O)C[C@@](O)(C(=O)CO)C[C@@H]3O[C@H]1C[C@H](N)[C@@H](O)[C@H](C)O1	x	8	0	-361	0	-37
COc1ccc(NC(=O)N(C)C[C@@H]2Oc3ccc(N(C)C)cc3CC(=O)N([C@H](C)CO)C[C@@H]2C)cc1	-16	x	x	x	x	5
O=C1/C(=C/c2c[nH]c3ccccc23)CCC/C1=C\c1c[nH]c2ccccc12	x	-12	-89	-4	89*	-12
CCCN(CCC)CCNC(=O)c1cc2c(=O)n(C)c3ccccc3c2n1C	1	1	-41	-24	41	55*
NC(=O)[C@H]1CC2(CC(c3cccc(NC(=O)COc4ccc(Cl)cc4)c3)=NO2)CN1C(=O)c1ccc(Cl)cc1 (stereo partly specified)	-10	2	-66	2	66	-7
Cc1ccc2[nH]c(C)c(/C=N/Nc3nc4ccccc4s3)c2c1	x	1	-122	-6	122*	4
O=C(Nc1ccccc1N1CCN(C(=O)c2ccccc2)CC1)c1cccc(Cl)c1	0	1	x	-29	x	-9
CCNC(=O)C[C@H]1C=C[C@H](NS(=O)(=O)c2ccc(C)cc2)[C@@H](CO)O1	13	x	x	x	x	-4
SMILES	S100A4 MyoIIA	PvdQ acylase	SR-BI uptake up	dFosB activator	SR-BI DiI inh	RAD54 branch
Cc1ccc(C(=O)COC(=O)C2CC3CCCC(C2)C3=O)cc1[N+](=O)[O-] (stereo unspecified)	140*	-1	0	-11	0	0
C[C@H]1CN([C@@H](C)CO)C(=O)c2cc(-c3ccncc3)cnc2O[C@@H]1CN(C)C(=O)Cc1cccnc1	x	x	x	x	x	-6
O=C(N/N=C/c1cn[nH]c1-c1ccc(Cl)cc1)c1ccc([N+](=O)[O-])cc1	-2	-9	-95	-5	95*	x
Cc1ccc(NC(=O)c2cc(NC(=O)c3ccco3)ccc2N2CCOCC2)cc1Cl	x	-14	-74	u	74*	-5
O=C(COC(=O)c1cc2ccccc2cc1O)NC1CCCCC1	0	-15	4	-2	-4	4
NC(=S)N/N=C1\CCOc2ccc(Cl)cc21	-5	13	-73	2	73*	x
COc1ccc(-c2nc(NC(=O)c3ccco3)sc2C)cc1	-5	x	x	x	x	-7
CCOC(=O)c1c(NC(=O)C2=C(C)NC(=S)NC2c2ccc(F)cc2)sc(C)c1C (stereo unspecified)	-3	7	-71	-15	71*	x
CCOC(=O)/C(C#N)=C/c1ccc(SC)cc1	0	45*	34	5	-34	x
COc1cc(C(=O)NCCOc2ccc(Cl)cc2)ccc1OCc1c(C)noc1C	1	13	-84	-7	84*	6
CCOC(=O)CNC(=O)N1CCc2ccc(NC(=O)c3ccccc3Cl)cc2C1	-1	-8	-96	-2	96*	-2
C/C(=N/NC(N)=S)c1cc2ccc(O)cc2oc1=O	-9	-12	-84	-2	84*	-19
COc1cccc(/C=N/NC(=O)c2cc3c(OC)cccc3[nH]2)c1O	-7	-13	-103	8	103*	-2
C/C=C/c1ccc([C@@H]2[C@H](CO)N(C(C)=O)C23CN(C(=O)c2ccc(F)cc2)C3)cc1	1	x	x	x	x	x
COc1cccc(-c2cc(C(=O)Nc3nc4ccccc4s3)c3ccccc3n2)c1	x	7	-88	4	88*	3

Screens as filed in PubChem BioAssay.
